ChEMBL document CHEMBL2062375, “Discovery of an orally efficacious inhibitor of anaplastic lymphoma kinase” (J Med Chem, 2012)
pIC50: −log10 of the molar value. Calls of active or inactive are those of the source. The rule behind the calls is not given here.

Legend:
[1] = Oral bioavailability in Beagle dog at 10 mg/kg; assay type: ADME, organism-based, Canis lupus familiaris; settings: in vivo
Outline: (§1)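 PK: overnight-fasted animals. Rat oral gavage 5 mL/kg in 40% HPβCD, serial tail-vein blood over 6 h. Dog oral gavage 1 mL/kg, monkey nasogastric 2 mL/kg, femoral-vein blood over 24 h. Plasma protein-precipitated with acetonitrile, LCMS/MS with internal standard; noncompartmental analysis, individual animals n = 3, mean ± SEM.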

[2] = Cmax in SCID mouse at 10 mg/kg, po; assay type: ADME, organism-based; parameters: dose 10 mg/kg, route oral; settings: in vivo
Outline: (§2)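 Mouse PK. IV via the lateral tail vein in 3% DMSO/30% Solutol/67% PBS, or oral gavage in 100% PEG400, 100 μL dose volume, after an overnight fast. Trunk blood was taken from three mice per time point over 6 h. Plasma was acetonitrile-precipitated and analysed by LC-MS/MS. Parameters were derived noncompartmentally.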

[3] = Half life in cynomolgus monkey at 1 mg/kg, iv; assay type: ADME, organism-based, Macaca fascicularis; parameters: dose 1 mg/kg, route intravenous; settings: in vivo
Outline: (§3)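 Dog and monkey PK. IV 0.5 mL/kg in 40% HPβCD via the saphenous vein. Oral dosing was 1 mL/kg by gavage in dogs and 2 mL/kg by nasogastric tube in monkeys, after an overnight fast. Serial femoral-vein blood was taken into heparin over 24 h. Plasma was acetonitrile-precipitated and analysed by LC-MS/MS. Parameters were noncompartmental, n = 3, mean ± SEM.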

[4] = Cmax in Sprague-Dawley rat at 10 mg/kg, po; assay type: ADME, organism-based; parameters: dose 10 mg/kg, route oral; settings: in vivo
Outline: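 Rat PK. IV via the lateral tail vein, 1 mL/kg in 3% DMSO/30% Solutol/67% PBS, or oral gavage at 5 mL/kg in 40% HPβCD, after an overnight fast. Serial tail-vein blood was taken into heparin over 6 h. Plasma was acetonitrile-precipitated and analysed by LC-MS/MS. Parameters were noncompartmental, n = 3, mean ± SEM.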

[5] = target: Vascular endothelial growth factor receptor 3 (Homo sapiens, UniProt P35916); settings: 1 uM
[6] = Half life in CD-1 mouse at 10 mg/kg, po; assay type: ADME, organism-based; parameters: dose 10 mg/kg, route oral; settings: in vivo; outline: as §2
NB1643 = test: Antitumor activity against human NB1643 cells expressing ALK mutant F1174L assessed as growth inhibition administered as po bid; assay type: functional, organism-based
[7] = Plasma clearance in cynomolgus monkey at 1 mg/kg, iv; assay type: ADME, organism-based, Macaca fascicularis; parameters: dose 1 mg/kg, route intravenous
Outline: (§4)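 IV PK: rats via lateral tail vein (1 mL/kg; 3% DMSO/30% Solutol/67% PBS), serial tail-vein blood over 6 h. Dogs and monkeys via saphenous vein (0.5 mL/kg in 40% HPβCD), femoral-vein blood over 24 h. Acetonitrile protein precipitation, LCMS/MS; noncompartmental parameters from individual animals, n = 3, mean ± SEM.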

[8] = Drug level in SCID mouse tumor xenografted with human KARPAS299 cells expressing NPM-ALK at 30 mg/kg, po after 12 hrs by LC-MS/MS analysis; assay type: ADME, organism-based, Neoplasm, KARPAS-299; parameters: dose 30 mg/kg, route oral; settings: read-out: Drug uptake
Mus musculus = test: Toxicity in SCID mouse xenografted with human KARPAS299 cells expressing NPM-ALK assessed as overt toxicity at 10 to 30 mg/kg, po bid; assay type: organism-based, KARPAS-299; parameters: dose 10-30 mg/kg, route oral; settings: in vivo
Outline: (§5)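 Female SCID/beige mice (6–8 weeks), Karpas-299 cells implanted sc in left flank; at ~600 mm³ randomized (8–10/group), dosed orally in PEG400, 100 μL, b.i.d. for 12 days. Body weight every 2–3 days; plasma and tumor sampled 2 h after final dose, drug by LCMS/MS; Mann–Whitney rank sum statistics.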

[9] = Volume of distribution in Sprague-Dawley rat at 1 mg/kg, iv; assay type: ADME, organism-based; parameters: dose 1 mg/kg, route intravenous; settings: in vivo; outline: as §4
[10] = Plasma concentration in SCID mouse xenografted with human KARPAS299 cells expressing NPM-ALK at 30 mg/kg, po after 2 hrs by LC-MS/MS analysis; assay type: ADME, organism-based, KARPAS-299; parameters: dose 30 mg/kg, route oral
Outline: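 Pharmacodynamic study: SCID mice bearing subcutaneous Karpas-299 xenografts given single 30 mg/kg oral dose; plasma drug levels measured by LCMS/MS, reported as mean ± SEM.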

[11] = AUC in Beagle dog at 10 mg/kg, po; assay type: ADME, organism-based, Canis lupus familiaris; parameters: dose 10 mg/kg, route oral; settings: plasma; outline: as §3
[12] = Tmax in cynomolgus monkey at 10 mg/kg, po; assay type: ADME, organism-based, Macaca fascicularis; parameters: dose 10 mg/kg, route oral; settings: in vivo; outline: as §1
[13] = target: Tyrosine-protein kinase Fer (Homo sapiens, UniProt P16591); test: Inhibition of human Fer
Sequence of Tyrosine-protein kinase Fer (P16591 whole entry): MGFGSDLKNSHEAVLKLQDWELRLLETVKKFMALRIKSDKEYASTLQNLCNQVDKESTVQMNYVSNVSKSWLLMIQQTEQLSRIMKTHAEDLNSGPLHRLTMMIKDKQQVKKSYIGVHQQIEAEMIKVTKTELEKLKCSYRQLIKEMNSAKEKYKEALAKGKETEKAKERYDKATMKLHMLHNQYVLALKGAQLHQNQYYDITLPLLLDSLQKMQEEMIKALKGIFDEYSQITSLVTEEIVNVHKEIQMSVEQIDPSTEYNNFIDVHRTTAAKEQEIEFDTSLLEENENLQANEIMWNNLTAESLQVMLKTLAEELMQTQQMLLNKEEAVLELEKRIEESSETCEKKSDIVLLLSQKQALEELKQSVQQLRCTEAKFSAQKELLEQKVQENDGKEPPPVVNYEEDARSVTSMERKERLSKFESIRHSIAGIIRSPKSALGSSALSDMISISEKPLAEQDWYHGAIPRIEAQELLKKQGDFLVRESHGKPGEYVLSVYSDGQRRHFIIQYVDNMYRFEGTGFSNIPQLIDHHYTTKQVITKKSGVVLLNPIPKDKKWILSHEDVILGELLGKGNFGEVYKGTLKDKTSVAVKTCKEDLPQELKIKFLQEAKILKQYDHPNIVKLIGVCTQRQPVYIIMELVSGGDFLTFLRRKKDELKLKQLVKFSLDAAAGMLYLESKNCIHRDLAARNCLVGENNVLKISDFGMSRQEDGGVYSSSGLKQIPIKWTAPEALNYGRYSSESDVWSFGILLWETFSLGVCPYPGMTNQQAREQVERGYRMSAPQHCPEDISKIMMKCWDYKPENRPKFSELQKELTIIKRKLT

Rattus norvegicus = test: Ratio of AUC (0 to 12 h) at 10 mg/kg, po to AUC (0 to 12 h) at 100 mg/kg, po in rat; assay type: ADME, organism-based; settings: in vivo
Outline: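 Oral dose-escalation PK study in rats at 10, 30, 55 and 100 mg/kg. […] The ratio compares the 10 mg/kg value with the 100 mg/kg value.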

[14] = target: Receptor-type tyrosine-protein kinase FLT3 (Homo sapiens, UniProt P36888); test: Inhibition of human Flt3
Outline: (§6)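 Millipore KinaseProfiler activity assays on a 259-kinase panel; kinases inhibited by ≥90% at 1 μM then taken to full IC50 determination.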

[15] = target: T1, Ribosomal protein S6 kinase alpha-2 (Homo sapiens, UniProt Q15349); test: Inhibition of human Rsk3; outline: as §6
T1 sequence (Q15349 whole entry): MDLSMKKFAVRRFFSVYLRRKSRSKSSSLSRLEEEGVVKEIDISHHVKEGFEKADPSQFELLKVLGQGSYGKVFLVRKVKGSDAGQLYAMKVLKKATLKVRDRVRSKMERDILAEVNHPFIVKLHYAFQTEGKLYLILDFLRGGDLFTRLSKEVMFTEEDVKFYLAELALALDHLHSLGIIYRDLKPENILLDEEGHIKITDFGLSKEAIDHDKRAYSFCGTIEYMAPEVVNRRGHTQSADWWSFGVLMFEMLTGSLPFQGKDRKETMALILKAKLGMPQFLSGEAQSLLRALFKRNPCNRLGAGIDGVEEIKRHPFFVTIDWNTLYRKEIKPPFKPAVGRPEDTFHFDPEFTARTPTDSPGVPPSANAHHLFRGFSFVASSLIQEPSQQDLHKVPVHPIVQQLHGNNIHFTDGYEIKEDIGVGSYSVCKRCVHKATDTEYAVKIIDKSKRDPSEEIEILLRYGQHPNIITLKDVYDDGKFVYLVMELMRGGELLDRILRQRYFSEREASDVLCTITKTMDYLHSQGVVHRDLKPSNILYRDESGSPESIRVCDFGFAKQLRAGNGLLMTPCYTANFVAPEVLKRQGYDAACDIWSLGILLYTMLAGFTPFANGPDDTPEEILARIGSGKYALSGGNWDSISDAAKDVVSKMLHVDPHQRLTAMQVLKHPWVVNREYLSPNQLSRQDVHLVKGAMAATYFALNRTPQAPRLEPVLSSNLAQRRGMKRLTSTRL

[16] = target: Protein-tyrosine kinase 6 (Homo sapiens, UniProt Q13882); settings: 1 uM
Sequence of Protein-tyrosine kinase 6 (Q13882 whole entry, looked up): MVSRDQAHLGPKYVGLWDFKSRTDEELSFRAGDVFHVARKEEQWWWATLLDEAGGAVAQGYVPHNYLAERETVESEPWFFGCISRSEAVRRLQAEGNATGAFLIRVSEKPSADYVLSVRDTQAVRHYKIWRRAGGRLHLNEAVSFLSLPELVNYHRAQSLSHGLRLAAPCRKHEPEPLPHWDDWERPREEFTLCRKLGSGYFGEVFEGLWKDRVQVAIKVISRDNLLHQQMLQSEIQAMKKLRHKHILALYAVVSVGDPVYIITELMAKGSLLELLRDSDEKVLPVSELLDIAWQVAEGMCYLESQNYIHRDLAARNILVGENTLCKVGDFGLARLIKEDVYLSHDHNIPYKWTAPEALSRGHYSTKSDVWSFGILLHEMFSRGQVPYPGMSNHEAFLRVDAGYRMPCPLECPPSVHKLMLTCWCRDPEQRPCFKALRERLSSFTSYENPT

[17] = AUC in cynomolgus monkey at 10 mg/kg, po; assay type: ADME, organism-based, Macaca fascicularis; parameters: dose 10 mg/kg, route oral; settings: plasma; outline: as §3
Activated CDC42 kinase 1 [18] = target: T2, Activated CDC42 kinase 1 (Homo sapiens, UniProt Q07912); test: Inhibition of human ACK1
[19] = Plasma concentration in SCID/beige mouse xenografted with human KARPAS299 cells expressing NPM-ALK at 10 mg/kg, po bid after 2 hrs post last dose by LC-MS/MS analysis; assay type: ADME, organism-based, KARPAS-299; parameters: dose 10 mg/kg, route oral; outline: as §5
Focal adhesion kinase 1 = Focal adhesion kinase 1 (Homo sapiens, UniProt Q05397); settings: 1 uM
Sequence of Focal adhesion kinase 1 (Q05397 2-1052 limits assumed): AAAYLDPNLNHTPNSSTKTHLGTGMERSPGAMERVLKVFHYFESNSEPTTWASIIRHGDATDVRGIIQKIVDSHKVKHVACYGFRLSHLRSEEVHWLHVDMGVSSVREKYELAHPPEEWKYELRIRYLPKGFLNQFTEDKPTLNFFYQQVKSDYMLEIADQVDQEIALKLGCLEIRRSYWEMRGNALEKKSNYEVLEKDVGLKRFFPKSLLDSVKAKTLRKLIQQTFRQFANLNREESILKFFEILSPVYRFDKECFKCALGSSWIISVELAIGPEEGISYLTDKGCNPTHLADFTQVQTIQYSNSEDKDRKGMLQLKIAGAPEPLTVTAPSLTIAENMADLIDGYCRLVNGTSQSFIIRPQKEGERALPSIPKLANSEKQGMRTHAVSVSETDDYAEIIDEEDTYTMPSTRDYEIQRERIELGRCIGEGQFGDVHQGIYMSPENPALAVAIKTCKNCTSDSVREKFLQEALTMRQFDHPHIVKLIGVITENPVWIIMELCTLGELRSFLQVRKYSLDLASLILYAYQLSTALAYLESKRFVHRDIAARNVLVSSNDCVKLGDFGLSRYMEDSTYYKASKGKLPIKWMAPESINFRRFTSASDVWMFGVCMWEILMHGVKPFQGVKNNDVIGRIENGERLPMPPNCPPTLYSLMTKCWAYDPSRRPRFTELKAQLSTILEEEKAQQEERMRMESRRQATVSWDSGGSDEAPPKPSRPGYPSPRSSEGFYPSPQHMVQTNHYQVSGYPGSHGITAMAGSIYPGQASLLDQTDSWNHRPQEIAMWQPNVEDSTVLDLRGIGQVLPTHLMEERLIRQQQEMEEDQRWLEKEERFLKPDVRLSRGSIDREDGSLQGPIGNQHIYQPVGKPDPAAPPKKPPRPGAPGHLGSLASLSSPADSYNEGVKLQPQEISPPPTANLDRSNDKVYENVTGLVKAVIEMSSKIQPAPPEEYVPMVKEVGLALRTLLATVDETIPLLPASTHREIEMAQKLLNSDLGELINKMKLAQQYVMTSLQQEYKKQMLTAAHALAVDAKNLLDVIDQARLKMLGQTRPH

[20] = Half life in SCID mouse at 1 mg/kg, iv; assay type: ADME, organism-based; parameters: dose 1 mg/kg, route intravenous; settings: in vivo; outline: as §2
[21] = target: T1, Ribosomal protein S6 kinase alpha-2; settings: 1 uM
[22] = Drug level in SCID/beige mouse tumor xenografted with human KARPAS299 cells expressing NPM-ALK at 30 mg/kg, po bid after 2 hrs post last dose by LC-MS/MS analysis; assay type: ADME, organism-based, Neoplasm, KARPAS-299; parameters: dose 30 mg/kg, route oral; settings: read-out: Drug uptake
Outline: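 Female SCID/beige mice, 6–8 weeks old, implanted sc in the left flank with exponentially growing Karpas-299 cells. At about 600 mm³ tumours, mice were randomized (8–10/group) and given PEG400 vehicle or compound orally b.i.d., 100 μL, for 12 days. Tumour volume (0.5236LW(L+W)/2) and body weight were recorded every 2–3 days; Mann–Whitney test. Plasma and tumour levels were measured by LC-MS/MS 2 h after the final dose, mean ± SEM.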

Activated CDC42 kinase 1 [23] = target: T2, Activated CDC42 kinase 1; settings: 1 uM
[24] = AUC in SCID mouse at 1 mg/kg, iv; assay type: ADME, organism-based; parameters: dose 1 mg/kg, route intravenous; settings: plasma; outline: as §2
[25] = Oral bioavailability in cynomolgus monkey at 10 mg/kg; assay type: ADME, organism-based, Macaca fascicularis; settings: in vivo; outline: as §1
[26] = target: ALK tyrosine kinase receptor (Homo sapiens, UniProt Q9UM73); test: Inhibition of human ALK cytoplasmic domain expressed in baculovirus using GST-PLCgamma as substrate preincubated for 15 mins before substrate addition measured after 1 hr by time resolved fluorescence assay
Sequence of ALK tyrosine kinase receptor (Q9UM73 whole entry, the tested form may be a part): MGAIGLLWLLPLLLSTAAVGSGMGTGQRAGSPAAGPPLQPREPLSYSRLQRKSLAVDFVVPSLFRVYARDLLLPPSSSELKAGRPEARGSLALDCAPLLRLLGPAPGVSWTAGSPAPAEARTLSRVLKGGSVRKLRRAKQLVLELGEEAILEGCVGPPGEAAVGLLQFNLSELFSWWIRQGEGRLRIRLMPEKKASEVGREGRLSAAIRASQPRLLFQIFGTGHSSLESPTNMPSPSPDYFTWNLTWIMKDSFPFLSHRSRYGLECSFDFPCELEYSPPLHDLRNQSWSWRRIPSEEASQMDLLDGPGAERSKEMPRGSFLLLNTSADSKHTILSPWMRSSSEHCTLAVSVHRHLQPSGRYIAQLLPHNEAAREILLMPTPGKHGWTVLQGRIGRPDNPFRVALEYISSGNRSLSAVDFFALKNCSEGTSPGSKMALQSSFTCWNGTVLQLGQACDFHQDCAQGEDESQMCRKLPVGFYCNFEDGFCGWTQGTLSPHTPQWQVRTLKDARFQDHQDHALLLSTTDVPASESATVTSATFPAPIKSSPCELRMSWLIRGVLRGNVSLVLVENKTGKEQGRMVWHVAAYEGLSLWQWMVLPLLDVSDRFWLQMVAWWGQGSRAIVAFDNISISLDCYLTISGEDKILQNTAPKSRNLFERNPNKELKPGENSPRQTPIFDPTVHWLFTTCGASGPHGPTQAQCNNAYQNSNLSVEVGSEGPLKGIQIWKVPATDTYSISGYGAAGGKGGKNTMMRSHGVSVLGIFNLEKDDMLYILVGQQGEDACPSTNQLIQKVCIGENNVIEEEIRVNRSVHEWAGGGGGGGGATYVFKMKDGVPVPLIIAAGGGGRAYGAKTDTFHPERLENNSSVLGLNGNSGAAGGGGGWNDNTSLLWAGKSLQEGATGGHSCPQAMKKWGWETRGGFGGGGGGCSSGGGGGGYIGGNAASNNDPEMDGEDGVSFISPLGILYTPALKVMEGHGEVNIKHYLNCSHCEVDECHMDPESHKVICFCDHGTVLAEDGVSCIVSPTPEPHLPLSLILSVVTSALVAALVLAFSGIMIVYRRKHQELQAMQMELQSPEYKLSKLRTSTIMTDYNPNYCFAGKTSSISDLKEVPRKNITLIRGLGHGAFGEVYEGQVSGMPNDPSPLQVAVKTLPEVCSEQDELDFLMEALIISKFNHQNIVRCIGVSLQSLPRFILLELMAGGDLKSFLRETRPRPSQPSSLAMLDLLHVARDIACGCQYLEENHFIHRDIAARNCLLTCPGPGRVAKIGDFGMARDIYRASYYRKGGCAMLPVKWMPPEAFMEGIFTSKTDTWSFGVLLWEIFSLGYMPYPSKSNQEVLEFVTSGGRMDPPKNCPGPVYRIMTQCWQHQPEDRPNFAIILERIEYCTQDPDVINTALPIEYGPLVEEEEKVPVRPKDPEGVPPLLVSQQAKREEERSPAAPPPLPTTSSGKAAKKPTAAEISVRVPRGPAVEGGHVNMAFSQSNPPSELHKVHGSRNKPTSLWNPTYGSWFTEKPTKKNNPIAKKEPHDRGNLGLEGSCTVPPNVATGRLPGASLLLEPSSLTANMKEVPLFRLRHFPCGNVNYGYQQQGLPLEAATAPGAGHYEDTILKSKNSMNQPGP

bioavailability [1]: 52%
Cmax [2]: 2750 ng/mL
half-life [3]: 1.2 h
Cmax [4]: 599 ng/mL
inhibition [5]: > 90%
half-life [6]: 2.3 h
clearance [7]: 28 mL/min/kg
concentration at 12 h [8]: 1460 ng/g
Vd [9]: 1.3 L/kg
concentration at 2 h [10]: 4180 ng/mL
AUC [11]: 2130 ng·h/mL
Tmax [12]: 4.7 h
pIC50 [13]: 7.07
Ratio (Rattus norvegicus): 15
pIC50 [14]: 7.06
pIC50 [15]: 8.15
inhibition [16]: > 90%
AUC [17]: 954 ng·h/mL
pIC50 (Activated CDC42 kinase 1 [18]): 7.39
concentration at 2 h [19]: 1960 ng/mL
inhibition (Focal adhesion kinase 1): > 90%
half-life [20]: 1.8 h
inhibition [21]: > 90%
concentration at 2 h [22]: 4040 ng/g
inhibition (Activated CDC42 kinase 1 [23]): > 90%
AUC [24]: 3020 ng·h/mL
bioavailability [25]: 16%
pIC50 [26]: 8.72
SMILES: COc1c(Nc2ncc(Cl)c(N[C@H]3[C@@H](C(N)=O)[C@@H]4C=C[C@H]3C4)n2)ccc2c1CC[C@@H](N1CCOCC1)CC2
growth inhibition (GI) (NB1643): Active
Activity (Mus musculus): Non-toxic
